According to ChEMBL document CHEMBL3734675, “Synthesis, antimycobacterial and antibacterial activity of fluoroquinolone derivatives containing an 3-alkoxyimino-4-(cyclopropylanimo)methylpyrrolidine moiety” (2015):
Converted amounts (≈) assume the structure as drawn.

Experiments:
Type in all cases: functional
Escherichia coli [1] = assay: Antibacterial activity against Escherichia coli ATCC 25922 after 18 to 24 hrs by two-fold serial dilution method
In short: (§1)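 Twofold serial dilution in agar media against Gram-positive and Gram-negative strains. Plates incubated at 35 °C for 18–24 h. MIC read as the lowest compound concentration giving complete inhibition of bacterial growth.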

Escherichia coli [2] = assay: Antibacterial activity against extended-spectrum beta-lactamase producing Escherichia coli 14-1 after 18 to 24 hrs by two-fold serial dilution method; in short: as §1
Escherichia coli [3] = assay: Antibacterial activity against extended-spectrum beta-lactamase producing Escherichia coli 14-2 after 18 to 24 hrs by two-fold serial dilution method; in short: as §1
Escherichia coli [4] = assay: Antibacterial activity against Escherichia coli 14-1 after 18 to 24 hrs by two-fold serial dilution method; in short: as §1
Escherichia coli [5] = assay: Antibacterial activity against Escherichia coli 14-2 after 18 to 24 hrs by two-fold serial dilution method; in short: as §1
Klebsiella pneumoniae [6] = assay: Antibacterial activity against extended-spectrum beta-lactamase producing Klebsiella pneumoniae 14-17 after 18 to 24 hrs by two-fold serial dilution method; in short: as §1
Klebsiella pneumoniae [7] = assay: Antibacterial activity against extended-spectrum beta-lactamase producing Klebsiella pneumoniae 14-18 after 18 to 24 hrs by two-fold serial dilution method; in short: as §1
Klebsiella pneumoniae [8] = assay: Antibacterial activity against extended-spectrum beta-lactamase producing Klebsiella pneumoniae 14-19 after 18 to 24 hrs by two-fold serial dilution method; in short: as §1
Klebsiella pneumoniae [9] = assay: Antibacterial activity against Klebsiella pneumoniae 14-1 after 18 to 24 hrs by two-fold serial dilution method; in short: as §1
Klebsiella pneumoniae [10] = assay: Antibacterial activity against Klebsiella pneumoniae 14-2 after 18 to 24 hrs by two-fold serial dilution method; in short: as §1
Klebsiella pneumoniae [11] = assay: Antibacterial activity against Klebsiella pneumoniae 14-3 after 18 to 24 hrs by two-fold serial dilution method; in short: as §1
Klebsiella pneumoniae [12] = assay: Antibacterial activity against Klebsiella pneumoniae 14-4 after 18 to 24 hrs by two-fold serial dilution method; in short: as §1
Pseudomonas aeruginosa [13] = assay: Antibacterial activity against Pseudomonas aeruginosa ATCC 27853 after 18 to 24 hrs by two-fold serial dilution method; in short: as §1
Pseudomonas aeruginosa [14] = assay: Antibacterial activity against Pseudomonas aeruginosa 14-9 after 18 to 24 hrs by two-fold serial dilution method; in short: as §1
Pseudomonas aeruginosa [15] = assay: Antibacterial activity against Pseudomonas aeruginosa 14-14 after 18 to 24 hrs by two-fold serial dilution method; in short: as §1
Pseudomonas aeruginosa [16] = assay: Antibacterial activity against Pseudomonas aeruginosa 14-15 after 18 to 24 hrs by two-fold serial dilution method; in short: as §1
Pseudomonas aeruginosa [17] = assay: Antibacterial activity against Pseudomonas aeruginosa 14-16 after 18 to 24 hrs by two-fold serial dilution method; in short: as §1
Staphylococcus aureus [18] = assay: Antibacterial activity against Staphylococcus aureus CMCC 26003 after 18 to 24 hrs by two-fold serial dilution method; in short: as §1
Staphylococcus aureus [19] = assay: Antibacterial activity against methicillin-sensitive Staphylococcus aureus 14-1 after 18 to 24 hrs by two-fold serial dilution method; in short: as §1
Staphylococcus aureus [20] = assay: Antibacterial activity against methicillin-sensitive Staphylococcus aureus 14-3 after 18 to 24 hrs by two-fold serial dilution method; in short: as §1
Staphylococcus aureus [21] = assay: Antibacterial activity against methicillin-sensitive Staphylococcus aureus 14-4 after 18 to 24 hrs by two-fold serial dilution method; in short: as §1
Staphylococcus aureus [22] = assay: Antibacterial activity against methicillin-resistant Staphylococcus aureus 14-4 after 18 to 24 hrs by two-fold serial dilution method
In short: (§2)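 Agar media, standard twofold serial dilution. MIC is the lowest concentration giving complete inhibition of bacterial growth after incubation at 35 °C for 18–24 h. Ciprofloxacin and levofloxacin were run as comparators.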

Staphylococcus aureus [23] = assay: Antibacterial activity against methicillin-resistant Staphylococcus aureus 14-5 after 18 to 24 hrs by two-fold serial dilution method; in short: as §2
[24] = test system: Staphylococcus epidermidis; assay: Antibacterial activity against methicillin-sensitive Staphylococcus epidermidis 14-2 after 18 to 24 hrs by two-fold serial dilution method; in short: as §1
[25] = test system: Staphylococcus epidermidis; assay: Antibacterial activity against methicillin-resistant Staphylococcus epidermidis 14-21 after 18 to 24 hrs by two-fold serial dilution method; in short: as §2
[26] = test system: Staphylococcus epidermidis; assay: Antibacterial activity against methicillin-resistant Staphylococcus epidermidis 14-22 after 18 to 24 hrs by two-fold serial dilution method; in short: as §2
[27] = test system: Staphylococcus epidermidis; assay: Antibacterial activity against methicillin-resistant Staphylococcus epidermidis 14-37 after 18 to 24 hrs by two-fold serial dilution method; in short: as §2
[28] = test system: Staphylococcus epidermidis; assay: Antibacterial activity against methicillin-resistant Staphylococcus epidermidis 14-39 after 18 to 24 hrs by two-fold serial dilution method; in short: as §2
Streptococcus pneumoniae = assay: Antibacterial activity against methicillin-resistant Streptococcus pneumoniae ATCC 19615 after 18 to 24 hrs by two-fold serial dilution method; in short: as §2
Enterococcus faecium [29] = assay: Antibacterial activity against Enterococcus faecium 14-2 after 18 to 24 hrs by two-fold serial dilution method; in short: as §1
Enterococcus faecium [30] = assay: Antibacterial activity against Enterococcus faecium 14-5 after 18 to 24 hrs by two-fold serial dilution method; in short: as §1
Enterococcus faecium [31] = assay: Antibacterial activity against Enterococcus faecium 14-6 after 18 to 24 hrs by two-fold serial dilution method; in short: as §1
Enterococcus faecalis [32] = assay: Antibacterial activity against Enterococcus faecalis 14-1 after 18 to 24 hrs by two-fold serial dilution method; in short: as §1
Enterococcus faecalis [33] = assay: Antibacterial activity against Enterococcus faecalis 14-2 after 18 to 24 hrs by two-fold serial dilution method; in short: as §1

SMILES | MIC (Escherichia coli [1]) [µg/mL] | MIC (Klebsiella pneumoniae [8]) [µg/mL] | MIC (Klebsiella pneumoniae [9]) [µg/mL] | MIC (Klebsiella pneumoniae [10]) [µg/mL] | MIC (Klebsiella pneumoniae [11]) [µg/mL] | MIC (Klebsiella pneumoniae [12]) [µg/mL] | MIC (Staphylococcus aureus [18]) [µg/mL] | MIC (Staphylococcus aureus [19]) [µg/mL] | MIC (Staphylococcus aureus [21]) [µg/mL] | MIC (Staphylococcus aureus [22]) [µg/mL] | MIC [24] [µg/mL] | MIC [25] [µg/mL] | MIC [26] [µg/mL] | MIC [27] [µg/mL] | MIC [28] [µg/mL] | MIC (Enterococcus faecium [29]) [µg/mL] | MIC (Enterococcus faecium [30]) [µg/mL] | MIC (Enterococcus faecium [31]) [µg/mL] | MIC (Enterococcus faecalis [32]) [µg/mL] | MIC (Enterococcus faecalis [33]) [µg/mL] | also measured
CO/N=C1/CN(c2c(F)cc3c(=O)c(C(=O)O)cn4c3c2OC[C@@H]4CF)CC1(C)CNC1CC1 (stereo partly specified) | 2 (≈ 4.2 µM) | > 128 | > 128 | > 128 | 128 (≈ 269 µM) | 128 (≈ 269 µM) | < 0.008 | 4 (≈ 8.39 µM) | 0.03 (≈ 0.063 µM) | 8 (≈ 16.8 µM) | 16 (≈ 33.6 µM) | 16 (≈ 33.6 µM) | 4 (≈ 8.39 µM) | 16 (≈ 33.6 µM) | 2 (≈ 4.2 µM) | 8 (≈ 16.8 µM) | 4 (≈ 8.39 µM) | 16 (≈ 33.6 µM) | 16 (≈ 33.6 µM) | 0.5 (≈ 1.05 µM) | MIC (Escherichia coli [2]): 8 µg/mL (≈ 16.8 µM); MIC (Escherichia coli [3]): > 128 µg/mL; MIC (Escherichia coli [4]): > 128 µg/mL; MIC (Escherichia coli [5]): > 128 µg/mL; MIC (Klebsiella pneumoniae [6]): 32 µg/mL (≈ 67.2 µM); MIC (Klebsiella pneumoniae [7]): 32 µg/mL (≈ 67.2 µM); MIC (Pseudomonas aeruginosa [13]): 32 µg/mL (≈ 67.2 µM); MIC (Pseudomonas aeruginosa [14]): 32 µg/mL (≈ 67.2 µM); MIC (Pseudomonas aeruginosa [15]): 128 µg/mL (≈ 269 µM); MIC (Pseudomonas aeruginosa [16]): 128 µg/mL (≈ 269 µM); MIC (Pseudomonas aeruginosa [17]): 64 µg/mL (≈ 134 µM); MIC (Staphylococcus aureus [20]): 0.03 µg/mL (≈ 0.063 µM); MIC (Staphylococcus aureus [23]): 4 µg/mL (≈ 8.39 µM); MIC (Streptococcus pneumoniae): 0.25 µg/mL (≈ 0.525 µM)
C[C@H]1COc2c(N3CCN(C)CC3)c(F)cc3c(=O)c(C(=O)O)cn1c23.C[C@H]1COc2c(N3CCN(C)CC3)c(F)cc3c(=O)c(C(=O)O)cn1c23.O [LEVOFLOXACIN] | 0.125 | 64 | 16 | 8 | 32 | 16 | 0.25 | 8 | 0.5 | 64 | > 128 | 64 | 32 | 64 | 64 | 32 | 64 | 64 | 128 | 1 | MIC (Escherichia coli [2]): 4 µg/mL; MIC (Escherichia coli [3]): 8 µg/mL; MIC (Escherichia coli [4]): 8 µg/mL; MIC (Escherichia coli [5]): 8 µg/mL; MIC (Pseudomonas aeruginosa [14]): 0.5 µg/mL; MIC (Staphylococcus aureus [20]): 0.125 µg/mL; MIC (Staphylococcus aureus [23]): 8 µg/mL
CO/N=C1/CN(c2nc3c(cc2F)c(=O)c(C(=O)O)cn3C2CC2)CC1(C)CNC1CC1 (stereo unspecified) | 0.5 (≈ 1.13 µM) | 64 (≈ 144 µM) | 64 (≈ 144 µM) | 128 (≈ 289 µM) | > 128 | > 128 | < 0.008 | 0.5 (≈ 1.13 µM) | 0.5 (≈ 1.13 µM) | 4 (≈ 9.02 µM) | 16 (≈ 36.1 µM) | 4 (≈ 9.02 µM) | 2 (≈ 4.51 µM) | 4 (≈ 9.02 µM) | 2 (≈ 4.51 µM) | 4 (≈ 9.02 µM) | 4 (≈ 9.02 µM) | 2 (≈ 4.51 µM) | 16 (≈ 36.1 µM) | 0.5 (≈ 1.13 µM) | MIC (Escherichia coli [2]): 32 µg/mL (≈ 72.2 µM); MIC (Escherichia coli [3]): > 128 µg/mL; MIC (Escherichia coli [4]): > 128 µg/mL; MIC (Escherichia coli [5]): > 128 µg/mL; MIC (Klebsiella pneumoniae [6]): 64 µg/mL (≈ 144 µM); MIC (Klebsiella pneumoniae [7]): 64 µg/mL (≈ 144 µM); MIC (Pseudomonas aeruginosa [13]): 32 µg/mL (≈ 72.2 µM); MIC (Pseudomonas aeruginosa [14]): 16 µg/mL (≈ 36.1 µM); MIC (Pseudomonas aeruginosa [15]): 64 µg/mL (≈ 144 µM); MIC (Pseudomonas aeruginosa [16]): 64 µg/mL (≈ 144 µM); MIC (Pseudomonas aeruginosa [17]): 64 µg/mL (≈ 144 µM); MIC (Staphylococcus aureus [20]): 0.25 µg/mL (≈ 0.564 µM); MIC (Staphylococcus aureus [23]): 4 µg/mL (≈ 9.02 µM); MIC (Streptococcus pneumoniae): 0.25 µg/mL (≈ 0.564 µM)
O=C(O)c1cn(C2CC2)c2cc(N3CCNCC3)c(F)cc2c1=O [CIPROFLOXACIN] | < 0.008 | 64 (≈ 193 µM) | 32 (≈ 96.6 µM) | 16 (≈ 48.3 µM) | > 128 | 32 (≈ 96.6 µM) | 0.5 (≈ 1.51 µM) | 32 (≈ 96.6 µM) | 0.5 (≈ 1.51 µM) | > 128 | > 128 | 64 (≈ 193 µM) | 128 (≈ 386 µM) | 128 (≈ 386 µM) | 128 (≈ 386 µM) | 32 (≈ 96.6 µM) | 128 (≈ 386 µM) | > 128 | 64 (≈ 193 µM) | 1 (≈ 3.02 µM) | MIC (Klebsiella pneumoniae [6]): 0.5 µg/mL (≈ 1.51 µM); MIC (Klebsiella pneumoniae [7]): 0.5 µg/mL (≈ 1.51 µM); MIC (Pseudomonas aeruginosa [15]): 1 µg/mL (≈ 3.02 µM); MIC (Pseudomonas aeruginosa [16]): 1 µg/mL (≈ 3.02 µM); MIC (Pseudomonas aeruginosa [17]): 1 µg/mL (≈ 3.02 µM); MIC (Streptococcus pneumoniae): 2 µg/mL (≈ 6.04 µM)
